# Experimental data: ChEMBL document CHEMBL4513216, “Probing the Open Global Health Chemical Diversity Library for Multistage-Active Starting Points for Next-Generation Antimalarials” (ACS Infect Dis, 2020)
# Assay: Toxicity liver stage against HepG2, at 10uM
# Assay type: cell-based
# Set-up: test concentration 10 uM, cell line HepG2-A16-CD81EGFP
# Settings: human, HepG2-A16-CD81EGFP cells; read-out: INHIBITION
# In short: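 Uninfected HepG2-A16-CD81EGFP cells, 3 × 10^3 per well, 1536-well, plated on prespotted compound at 10 μM final, parasite-free screening media added to match infected plates; puromycin 10 μM positive, DMSO 0.5% negative; run in parallel with 48 h PbLuc assay at 37 °C, 5% CO2; viability by CellTiter-Glo luminescence, normalized to controls.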
row,Structure (SMILES),cytotoxicity at 10 µM [%]
1,CC(=O)N1CCCC(C(=O)Nc2ccccc2Cc2ccccc2)C1 (stereo not drawn),3.88
2,COCCOc1ccc(-c2noc([C@@H]3CCCN3C3CCC3)n2)cn1,-4.26
3,CCOCCCNC(=O)CCCC(=O)n1nc(C)c2ccccc21,-1.29
4,CO[C@@H]1CN(c2ccccc2)S(=O)(=O)[C@@]12CCN(C)C2,3.33
5,COc1cccc(CN2CC(O)CN(S(C)(=O)=O)CC2=O)c1OC (stereo not drawn),-0.686
6,COC(=O)CCNC(=O)c1nc(NS(=O)(=O)c2ccccc2)sc1C,8.23
7,O=c1c(NCCc2ccc(O)cc2)c(NCc2ccncc2)c1=O,-5.46
8,Cc1nc(N(C)C)nc(C)c1NS(=O)(=O)c1ccccc1Cl,4.22
9,O=C(c1ccc[nH]1)N1CCO[C@H]2CC(COCc3ccccn3)C[C@@H]21 (stereo partly drawn),0.718
10,Cc1ccc(CN2CC[C@@H](N(C)C(C)C)[C@@H]2Cc2ccccc2)o1,-3.52
11,CNC(=O)[C@H]1C[C@@H]2CN(C(=O)c3ccsc3)C[C@@H]2N1S(C)(=O)=O,-2.42
12,CC(C)OCCCNC(=O)C1CCCN(c2ccc3nncn3n2)C1 (stereo not drawn),1.77
13,CC(C)Cc1noc(C2CCCCN2C(=O)CCc2cnn(C)c2)n1 (stereo not drawn),3.6
14,Cc1cccc(CN2CCOCC2c2[nH]ncc2C)n1 (stereo not drawn),6.91
15,O=C(O)CCCN1C[C@@H](c2ccccc2F)[C@@]2(CCCCC(=O)N2)C1,4.6
16,Cc1cc(Cc2ccc(F)cc2)cc(C2CCCNC2)n1 (stereo not drawn),-3.14
17,CCCn1nc(C)c(C(=O)N(C)[C@@H]2CC[C@@H](N3CCCC3)[C@@H]2O)c1C,2.28
18,Fc1cc(F)cc(CN2CCC(c3cc4ncccc4cn3)CC2)c1,-1.13
19,C[C@@H]1CN2C[C@H](O)CC2CN1Cc1ccncc1 (stereo partly drawn),0.207
20,CCc1nnc(Nc2cc(C)nc(C3CCN(c4cnccn4)C3)n2)s1 (stereo not drawn),4.24
21,CC(C)CC(=O)N1CCCC1c1nccnc1Nc1ncccn1 (stereo not drawn),-13.8
22,CNc1cc(CNC(=O)c2ccnc(OC)c2)nc(-c2ccncc2)n1,-7.08

row,Structure (SMILES),cytotoxicity at 10 µM [%]
1,Cc1cc(-c2cnc(N3CCCC3)nc2-c2ccc(C)s2)on1,-0.279
2,CS(=O)(=O)CCCN1CCSCC1c1ccc(Cl)cc1 (stereo not drawn),-14.5
3,CC(C)CNC(=O)c1sccc1-n1cnnn1,0.00426
4,O=S(=O)(NCCCn1cncn1)c1ccc2c(c1)OCCO2,5.38
5,CC(C)CNC(=O)C(C)N1CCN(C2CCN(C(C)C)CC2)CC1 (stereo not drawn),-7.09
6,O=C(Cn1ccc(=O)[nH]c1=O)NCc1cccnc1OCC(F)(F)F,-5.88
7,Cc1csc(N(C)C(=O)C2CC(=O)N(c3ccccc3F)C2)n1 (stereo not drawn),9.95
8,CN(C(=O)c1ccncc1)c1ccccc1S(C)(=O)=O,7.39
9,COc1ncc(NCc2ccsc2)cc1C(N)=O,1.25
10,CCCn1nnnc1COC(=O)C1COc2ccc(Cl)cc2C1 (stereo not drawn),-8.68
11,Cc1[nH]ncc1C(=O)NCC1CCC2(CC1)OCCO2,-8.2
12,Cc1n[nH]c(C2CN(C(=O)COCC(F)(F)F)CCO2)n1 (stereo not drawn),1.26
13,CC(CC(=O)N1CCCN(Cc2cscn2)CC1)n1cccc1 (stereo not drawn),-8.01
14,COc1ccc(NCC(=O)NCC(=O)N2CCCC2)c(C(F)(F)F)c1,6.78
15,Cc1cc(C)n(-c2cncc(NCCNC(=O)c3cccnc3)n2)n1,7.45
16,COc1cc(CNC(=O)N2CCCC2c2cc(C)no2)ccn1 (stereo not drawn),1.95
17,O=S(=O)(Cc1cccc(F)c1)NCC(O)Cc1ccccc1 (stereo not drawn),9.01
18,O=C(CCNS(=O)(=O)c1ccc(F)cc1)NCc1ccoc1,-6.08
19,CC(O)CN1CCN(C(=O)c2cnn(-c3ccccc3Cl)c2)CC1 (stereo not drawn),-8.9
20,Cc1ccc(C2COCCN2C(=O)c2ccc(C#N)cc2)o1 (stereo not drawn),-5.08
21,CC1CN(C(=O)Nc2ccc(Cl)c(C(=O)NC3CC3)c2)CC(C)(C)O1 (stereo not drawn),6.5
22,Cc1nn(C)c(N2CCOCC2)c1CNCc1cccnc1,7.11

row,Structure (SMILES),cytotoxicity at 10 µM [%]
1,Cc1cc(S(=O)(=O)NC(=O)CCc2cccnc2)c(C)s1,8.28
2,CC(C)(C)C(=O)NS(=O)(=O)c1ccc(F)cc1C(F)(F)F,-1.18
3,Cc1cc(SC(C)(C)C)ccc1NCC(=O)NC(N)=O,-17.1
4,Cc1nnc(C(C)N2CCc3[nH]c4ccccc4c3C2)o1 (stereo not drawn),-9.42
5,COc1cccc(NC(=O)NCC(Cc2cnn(C)c2)C(N)=O)c1 (stereo not drawn),-6.52
6,Cc1noc(C)c1CC(=O)N1CCCN(C)c2ccc(Cl)cc21,9.71
7,Cc1noc(C)c1CNC(=O)C1(NS(C)(=O)=O)CCCCC1,6.55
8,CC(C1CC1)N(CC(=O)NCC(F)(F)F)C1CC1 (stereo not drawn),-4.42
9,O=S(=O)(Cc1ccccc1)NCCc1nnc2n1CCC2,14.5
10,CN(C)C(=O)CCCS(=O)(=O)Cc1cc(Cl)c2c(c1)OCCO2,2.47
11,Cc1nc(NC(=O)C(C)S(C)(=O)=O)sc1Cc1ccccc1F (stereo not drawn),9.8
12,Cc1ccc(C(=O)NS(C)(=O)=O)cc1I,6.22
13,CCOC(=O)CN1CCC(NC(=O)OC(C)(C)C)CC1,0.449
14,COc1ccc(CN(CCC#N)CCN2CCOCC2)c(OC)c1,-1.39
15,CN(C1CCCC1)C(C)(C)C(=O)NCCNC(N)=O,-46.3
16,C[S+]([O-])c1nncn1CC(=O)c1ccc2c(c1)CCO2 (stereo not drawn),-2.85
17,COC1COC2(CCN(C(=O)c3ccc4ccccc4c3)CC2)C1 (stereo not drawn),-98.4
18,CCOCC(=O)N1CCc2nc(C)nc(NC(C)C)c2CC1,-98.7
19,CS(=O)(=O)N1CCC2(CCN(C(=O)c3cccs3)CC2)CC1,-108
20,COC1COC2(CCN(S(=O)(=O)c3ccc(F)cc3)CC2)C1 (stereo not drawn),-95.9
21,Cc1cnc(N2CCc3onc(COc4cccnc4)c3C2)nc1,-111
22,O=C(c1ccncc1)N1C[C@@H]2OCCN(CCN3CCCC3)[C@@H]2C1,-77.1

row,Structure (SMILES),cytotoxicity at 10 µM [%]
1,CN(Cc1cncnc1)[C@H]1CN(Cc2ccco2)[C@@H]2CCCO[C@@H]21,-78.7
2,CC(=O)N1CCCC2(CCN(C(=O)c3ccc(Cl)c(C(F)(F)F)c3)C2)C1 (stereo not drawn),-74.4
3,CCNc1ncc(C(=O)NCc2ccc3nsnc3c2)cn1,2.34
4,CCc1ocnc1C(=O)N1CCC(n2cc(-c3ccsc3)nn2)CC1,1.47
5,COc1ncc(-c2nccn2-c2ccccc2CN2CCOCC2)cn1,3.31
6,Cc1ccsc1CN(Cc1ncccc1C(=O)O)C1CC1,-5.8
7,COCCn1c(=O)n(Cc2ccc(Cl)s2)c2cc(C(=O)O)ccc21,-5.54
8,CCN1CC(C(=O)N2CCc3cc(C(N)=O)n(C)c3C2)CC1=O (stereo not drawn),-47.5
9,Cc1nc2c(c(NCc3ccc(-c4ccccn4)s3)n1)CCNCC2,-59.5
10,Cc1c(C(=O)N2C[C@@H](CN(C)CCO)[C@@H](CO)C2)sc2ccccc12,-11
11,CCCc1nc(CN(CC)Cc2ccoc2)no1,-2.52
12,COCCC1CCCCN1Cc1nc(C2CC2)no1 (stereo not drawn),8.53
13,COC[C@]1(O)CCN(Cc2cnc(N3CCOCC3)nc2)CC1(C)C,1.4
14,NC(=O)CN1CC2(CCC1=O)CCN(C(=O)c1ccccc1F)CC2,23.5
15,COCCn1ccnc1CN1CCc2[nH]cnc2C1c1cnn(C)c1C (stereo not drawn),-2.77
16,CC(C)[C@H]1CN(S(C)(=O)=O)C[C@@H]1NC(=O)c1ccnc(N)c1,8
17,O=C1NCCCC[C@@H]1NC(=O)C1(N2CCCCC2)Cc2ccccc2C1,-4.3
18,CCOc1ccc(OCc2nccc(-c3cc(C(=O)O)ccn3)n2)cc1,-11.8
19,CC(C)n1ccnc1C1CCCN(c2ccncc2F)C1 (stereo not drawn),-4.96
20,Cc1cc(N2CCC(O)(C(=O)O)CC2)nc2ccccc12,-41.5
21,CCOc1ccc(CC(=O)N2C[C@H](C3CC3)[C@@H](N)C2)cc1,-7.76
22,O[C@@H]1CN(CC2=Cc3cc(Cl)ccc3OC2)CC[C@H]1N1CCCCCC1,1.9

row,Structure (SMILES),cytotoxicity at 10 µM [%]
1,COc1cc2c(cc1-c1nc3c(cnn3C(C)C(C)C)[nH]1)OCO2 (stereo not drawn),8.61
2,COC[C@]1(O)CCN(c2cc(N3CCOCC3)ncn2)CC1(C)C,-3.81
3,N#Cc1cc2c(nc1SCc1cc(O)nc(O)n1)CCCC2,-3.94
4,Cc1cnn(CCNCc2cccc(C#N)c2)c1,-2.01
5,Cc1noc2ncc(C(=O)N3CCCC(n4ccnc4C)C3)cc12 (stereo not drawn),-13.4
6,O=C(NCC1CCSCC1)N(CCCO)C1CCc2ccccc21 (stereo not drawn),5.77
7,COc1ccc(CN(C)CC(=O)NC2(C)CCS(=O)(=O)C2)cc1F (stereo not drawn),7.44
8,CCn1cnnc1C1CCN(C(=O)COCCc2ccccc2)CC1,0.602
9,Cc1ccc(S(=O)(=O)N2CC[C@H]3CO[C@H](CN(C)C)[C@H]3C2)cc1,-98.3
10,CN(Cc1ccco1)Cc1cnc2n1CCN(S(C)(=O)=O)CC2,-2.75
11,O=C(C1CCC1)N1C[C@@H](c2ccsc2)[C@@H]2CN(C3CCCCC3)CC[C@@H]21,1.32
12,c1ccc(NC[C@@H]2CCC[C@@H]3CN(Cc4cccnc4)C[C@@H]32)nc1,2.78
13,CC(C)NC(=O)[C@@H]1CC[C@@H]2[C@@H](CCN2Cc2ccc3ccccc3n2)O1,3.98
14,Fc1ccc(CN2Cc3nccn3CC(CN3CCOCC3)C2)cc1 (stereo not drawn),-73.7
15,CCN1CCOCC12CCN(c1cnccn1)CC2,-111
16,Cn1cc(CN2C[C@@H]3COC[C@]3(C(=O)NCCc3ccccc3)C2)cn1,8.86
17,CC(C)N1CCO[C@@H]2CN(C(=O)NCc3ccccc3)CC[C@@H]2C1,-102
18,CN1CCN(Cc2cccnc2)C(=O)C12CCN(Cc1ccco1)CC2,-4.34
19,CCOCC(=O)N1C[C@@H]2CCN(c3cnccn3)C[C@@H]2C1,1.2
20,COc1ccc(C(=O)N2C[C@@H]3CC[C@H]2CN(C)C3)cc1Cl,5.79
